Reference: ChEMBL document CHEMBL5030534, “Discovery of Novel Anti-Breast-Cancer Inhibitors by Synergistically Antagonizing Microtubule Polymerization and Aryl Hydrocarbon Receptor Expression” (J Med Chem, 2021)
The source made the active and inactive calls. The calls are words filed in the database; no cut-off is given here.

Legend:
MCF7 [1] = experiment: Cell migration rate in human MCF7 cells at 2 nM incubated for 24 hrs by inverted fluorescence microscopic method (reference value: 11.51%); conditions: MCF7, 24 h
MCF7 [2] = experiment: Induction of apoptosis in human MCF7 cells assessed as necrotic cells at 1 nM measured after 24 hrs by Annexin V-FITC and PI staining based flow cytometry assay (reference value: 0.28%); type: functional
[3] = Toxicity in BALB/c nude mouse xenografted with human MCF7 cells assessed as effect on kidney at 0.5 to 1 mg/kg, iv administered every 2 days for 21 days by H and E staining based assay; type: organism-based; conditions: in vivo, 504 h, dose 0.5-1 mg/kg, time 21 day
Method in brief: (§1)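 Nude mice given 6 × 10⁶ MCF-7 cells subcutaneously on right flank; after 7 days randomized, eight per group. iv dosing every 2 days at 0.5 or 1 mg/kg; vehicle 10% DMSO/5% Tween 80/85% saline; paclitaxel 10 mg/kg and CA-4 20 mg/kg references. Body weight every 2 days; killed after 21 days; organs fixed, paraffin-sectioned, H&E stained.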

Cytochrome P450 1A1 = target: T1, Cytochrome P450 1A1 (Homo sapiens, UniProt P04798); experiment: Inhibition of CYP1A1 signalling in human MCF7 cells assessed as reduction in CYP1A1 level incubated for 24 hrs by Western blot analysis; type: ADME, cell-based; conditions: mcf7, 24 h, at 1 to 4 nM, dose 1-4 nM
T1 sequence (P04798 whole entry): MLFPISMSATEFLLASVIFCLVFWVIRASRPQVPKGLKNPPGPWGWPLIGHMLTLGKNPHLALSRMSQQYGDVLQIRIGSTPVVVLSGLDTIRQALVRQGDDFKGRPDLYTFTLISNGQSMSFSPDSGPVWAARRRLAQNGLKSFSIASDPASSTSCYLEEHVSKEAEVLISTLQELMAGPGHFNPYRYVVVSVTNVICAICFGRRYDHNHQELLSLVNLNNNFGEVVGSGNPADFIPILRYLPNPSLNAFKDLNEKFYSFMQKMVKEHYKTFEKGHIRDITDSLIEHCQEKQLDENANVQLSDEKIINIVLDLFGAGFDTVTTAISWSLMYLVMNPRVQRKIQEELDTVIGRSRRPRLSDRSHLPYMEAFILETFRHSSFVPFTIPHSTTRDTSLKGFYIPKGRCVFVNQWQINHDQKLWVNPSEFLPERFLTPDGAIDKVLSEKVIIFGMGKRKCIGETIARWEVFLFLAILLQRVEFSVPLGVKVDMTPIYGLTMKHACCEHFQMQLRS
Method in brief: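 MCF-7 cells seeded 4 × 10⁵ per well, grown 24 h, then exposed to DMSO or 1, 2, 4 nM for 24 h; BAY 2416964 served as AhR antagonist reference. Lysates adjusted to 3 mg/mL protein by BCA, resolved on 4−20% SDS-PAGE, immunoblotted; AhR and CYP1A1 bands normalized to GAPDH. Three independent runs.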

Tubulin (Homo sapiens) [4] = target: T2, Tubulin (Homo sapiens) (UniProt P68371+Q9H4B7+P0DPH7+P68366+Q13509+Q71U36+P04350+Q3ZCM7+P07437+P68363+Q9BQE3+Q6PEY2+Q13885+Q9BVA1+Q9BUF5); experiment: Induction of microtubule depolymerization in human MCF7 cells at 10 uM measured every 5 mins for 60 mins by spectrophotometric method; type: cell-based
Method in brief: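 Purified tubulin at 2 mg/mL in PEM buffer preincubated on ice with compound or DMSO. PEG added to a final 3 mg/mL, then polymerization followed at 37 °C by absorbance at 350 nm every 5 min for 60 min.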

MCF7 [5] = experiment: Induction of apoptosis in human MCF7 cells assessed as necrotic cells at 2 nM measured after 24 hrs in presence of DMBA by Annexin V-FITC and PI staining based flow cytometry assay (reference value: 0.9%); type: functional
MCF7 [6] = experiment: Induction of apoptosis in human MCF7 cells assessed as early apoptotic cells at 2 nM measured after 24 hrs in presence of DMBA by Annexin V-FITC and PI staining based flow cytometry assay (reference value: 1%); type: functional
Tubulin (Homo sapiens) [7] = target: T2, Tubulin (Homo sapiens); experiment: Induction of microtubule damage in human MCF7 cells incubated for 48 hrs by DAPI staining based immunofluorescence assay; type: cell-based; conditions: dose 0.5-4 nM
Method in brief: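 Blocked with goat serum for 20 min, probed with anti-β-tubulin for 2 h, fluorescent secondary antibody and DAPI nuclear stain, imaged by laser confocal microscopy.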

MCF7 [8] = experiment: Induction of apoptosis in human MCF7 cells assessed as late apoptotic cells at 2 nM measured after 24 hrs by Annexin V-FITC and PI staining based flow cytometry assay (reference value: 2.06%); type: functional
MCF7 [9] = experiment: Induction of apoptosis in human MCF7 cells assessed as increase in PARP protein expression at 1 to 4 nM; type: functional, cell-based; conditions: dose 1-4 nM
Method in brief: (§2)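 MCF-7 seeded 4 × 10⁵ per well for 24 h, then DMSO or compound at 1, 2, 4 nM for 24 h. Lysates protein-normalized to 3 mg/mL by BCA, resolved on 4–20% SDS-PAGE and immunoblotted. Bands quantified relative to β-actin (cell-cycle proteins) or GAPDH (apoptosis proteins); n = 3.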

MCF7 [10] = experiment: Induction of apoptosis in human MCF7 cells assessed as late apoptotic cells at 2 nM measured after 24 hrs by Annexin V-FITC and PI staining based flow cytometry assay (reference value: 1.5%); type: functional
MCF7 [11] = experiment: Induction of apoptosis in human MCF7 cells assessed as early apoptotic cells at 0.5 nM measured after 24 hrs by Annexin V-FITC and PI staining based flow cytometry assay (reference value: 0.90%); type: functional
MCF7 [12] = experiment: Induction of apoptosis in human MCF7 cells assessed as decrease in of Bcl-2 protein expression at 1 to 4 nM; type: functional, cell-based; conditions: dose 1-4 nM
Method in brief: as §2

MCF7 [13] = experiment: Cell cycle arrest in human MCF7 cells assessed as increase in Cyclin B1 protein expression; conditions: dose 1-4 nM
MCF7 [14] = experiment: Induction of ROS generation in human MCF7 cells measured after 24 hrs by DCFH-DA staining based flow cytometric analysis; type: functional, cell-based; conditions: dose 0.5-2 nM
Method in brief: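 MCF-7 seeded 4 × 10⁵ per well for 24 h, then DMSO or 0.5, 1, 2 nM for 24 h. Loaded with DCFH-DA for 30 min in the dark, resuspended in serum-free medium, DCF fluorescence measured by flow cytometry. For scavenger condition, 2.5 mM N-acetyl-L-cysteine pretreatment, then 2 nM for 24 h. Three runs.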

[15] = Toxicity in BALB/c nude mouse xenografted with human MCF7 cells assessed as effect on heart at 0.5 to 1 mg/kg, iv administered every 2 days for 21 days by H and E staining based assay; type: organism-based; conditions: in vivo, 504 h, dose 0.5-1 mg/kg, time 21 day
Method in brief: as §1

MCF7 [16] = experiment: Induction of apoptosis in human MCF7 cells assessed as early apoptotic cells at 1 nM measured after 24 hrs by Annexin V-FITC and PI staining based flow cytometry assay (reference value: 0.90%); type: functional
MCF7 [17] = experiment: Induction of mitochondrial membrane potential loss in human MCF7 cells at 2 nM measured after 24 hrs by JC-1 staining based flow cytometry analysis (reference value: 3.01%); type: functional

Cc1nc(N(C)c2ccc3c(c2)cc(C)n3C)c2ccccc2n1
Migration rate at 0.002 µM (MCF7 [1]): 3.78% | Activity (MCF7 [2]): 3.27% | Activity [3]: Non-Toxic | inhibition (INH) (Cytochrome P450 1A1): Dose-Dependent Effect | Activity (Tubulin (Homo sapiens) [4]): Active | Activity (MCF7 [5]): 5.6% | Activity (MCF7 [6]): 5% | Activity (Tubulin (Homo sapiens) [7]): Dose-Dependent Effect | Activity (MCF7 [8]): 45.1% | Activity (MCF7 [9]): Active | Activity (MCF7 [10]): 44.7% | Activity (MCF7 [11]): 1.28% | Activity (MCF7 [12]): Active | Activity (MCF7 [13]): Dose-Dependent Effect | Activity (MCF7 [14]): Dose-Dependent Effect | Activity [15]: Non-Toxic | Activity (MCF7 [16]): 6.63% | Activity (MCF7 [17]): 24.7%
